Converted amounts (≈) assume the structure as drawn.
What was measured:
Escherichia coli [1] = test: In vitro antibacterial activity against gram negative Escherichia coli KNK 437; format: functional
Procedure, shortened: (§1)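 Agar dilution MIC determination following the National Committee for Clinical Laboratory Standards recommendations.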

Pseudomonas aeruginosa [2] = test: In vivo efficacy against Pseudomonas aeruginosa 5007 in mouse protection test after subcutaneous administration; format: functional; details: Pseudomonas aeruginosa, sc; read-out: ED50
Procedure, shortened: (§2)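 Mouse protection model: mice infected intravenously with 100-fold LD50 of the organism. Compound given by subcutaneous injection or oral gavage at 1 and 5 h after infection, over a dose range. Deaths tracked for 7 days post-inoculation. ED50 is the dose giving 50% survival of treated mice over the trial.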

Mus musculus [3] = test: (§3) In vivo efficacy against Pseudomonas aeruginosa 5007 in mouse protection test after administration by oral gavage; format: functional; procedure, shortened: as §2
Streptococcus pyogenes = test: In vitro antibacterial activity against gram positive Streptococcus pyogenes 930; format: functional; procedure, shortened: as §1
Enterococcus faecium = test: In vitro antibacterial activity against gram-positive Enterococcus faecium ATCC 8043; format: functional; procedure, shortened: as §1
Pseudomonas aeruginosa [4] = test: In vitro antibacterial activity against gram negative P. aeruginosa DPHP 5263; format: functional; procedure, shortened: as §1
Escherichia coli [5] = test: In vivo efficacy against Escherichia coli JUHL in mouse protection test after p.o. administration.; format: functional; details: Escherichia coli, po; read-out: ED50; procedure, shortened: as §2
Pseudomonas aeruginosa [6] = test: In vitro antibacterial activity against Gram-negative Pseudomonas aeruginosa 5007; format: functional; procedure, shortened: as §1
Staphylococcus aureus [7] = test: In vitro antibacterial activity against gram-positive Staphylococcus aureus 1775; format: functional; procedure, shortened: as §1
Staphylococcus aureus [8] = test: In vitro antibacterial activity against gram-positive Staphylococcus aureus NCTC 10649M; format: functional; procedure, shortened: as §1
Burkholderia cepacia = test: In vitro antibacterial activity against gram negative Pseudomonas cepacia 2961; format: functional; procedure, shortened: as §1
Staphylococcus aureus [9] = test: In vivo efficacy against Staphylococcus aureus NCTC 10649M in mouse; format: functional; procedure, shortened: as §2
Staphylococcus aureus [10] = test: In vivo efficacy against Staphylococcus aureus NCTC 10649M in mouse protection test after p.o. administration.; format: functional; details: Staphylococcus aureus, po; read-out: ED50; procedure, shortened: as §2
Escherichia coli [11] = test: In vivo efficacy against Escherichia coli JUHL in mouse protection test after subcutaneous administration; format: functional; details: Escherichia coli, sc; read-out: ED50; procedure, shortened: as §2
Pseudomonas aeruginosa [12] = test: Not Plasmodium species; format: functional
Mus musculus [13] = test: In vivo efficacy against Pseudomonas aeruginosa 5007 in mouse protection test […]; format: functional; procedure, shortened: as §2
Streptococcus pneumoniae = test: In vivo efficacy against Streptococcus pneumoniae ATCC 6303 in mouse protection test after s.c. administration.; format: functional; details: Streptococcus pneumoniae, sc; read-out: ED50; procedure, shortened: as §2
Mus musculus [14] = test: In vivo efficacy against Streptococcus pneumoniae ATCC 6303 in mouse protection test after administration by oral gavage.; format: functional; procedure, shortened: as §2
Pseudomonas aeruginosa [15] = test: as §3; format: functional; details: Pseudomonas aeruginosa, po; read-out: ED50; procedure, shortened: as §2
Mus musculus [16] = test: In vivo efficacy against Streptococcus pneumoniae ATCC 6303 in mouse protection test after administration by oral gavage; format: functional; procedure, shortened: as §2
Mus musculus [17] = test: In vivo efficacy against Staphylococcus aureus NCTC 10649M in mouse protection test
Mus musculus [18] = test: In vivo efficacy against Pseudomonas aeruginosa 5007 in mouse protection test after administration by oral gavage.; format: functional; procedure, shortened: as §2
Mus musculus [19] = test: IIn vivo efficacy against Escherichia coli JUHL in mouse protection test after administration by oral gavage; format: functional; procedure, shortened: as §2
Mus musculus [20] = test: In vivo efficacy against Escherichia coli JUHL in mouse protection test after administration by oral gavage.; format: functional; procedure, shortened: as §2
[21] = Escherichia coli, read-out: MIC
[22] = Streptococcus pyogenes, read-out: MIC
[23] = Enterococcus faecium, ATCC 8043, read-out: MIC
[24] = Pseudomonas aeruginosa, DPHP 5263, read-out: MIC
[25] = Pseudomonas aeruginosa, read-out: MIC
[26] = Staphylococcus aureus, read-out: MIC
[27] = Staphylococcus aureus, NCTC 10649, read-out: MIC
[28] = Burkholderia cepacia, read-out: MIC
[29] = Staphylococcus aureus, read-out: ED50

| MIC (Escherichia coli [1]; [21]) | MIC (Streptococcus pyogenes; [22]) | MIC (Enterococcus faecium; [23]) | MIC (Pseudomonas aeruginosa [4]; [24]) | MIC (Pseudomonas aeruginosa [6]; [25]) | MIC (Staphylococcus aureus [7]; [26]) | MIC (Staphylococcus aureus [8]; [27]) | MIC (Burkholderia cepacia; [28]) | SMILES | ED50 (Pseudomonas aeruginosa [2]) | ED50 (Escherichia coli [5]) | ED50 (Staphylococcus aureus [9]; [29]) | ED50 (Staphylococcus aureus [10]) | ED50 (Escherichia coli [11]) | ED50 (Streptococcus pneumoniae) | ED50 (Mus musculus [16]) | further results |
| --- | --- | --- | --- | --- | --- | --- | --- | --- | --- | --- | --- | --- | --- | --- | --- | --- |
| 0.2 µg/mL (≈ 0.501 µM) | 0.05 µg/mL (≈ 0.125 µM) | 0.05 µg/mL (≈ 0.125 µM) | 25 µg/mL (≈ 62.6 µM) | 0.39 µg/mL (≈ 0.976 µM) | 1.56 µg/mL (≈ 3.91 µM) | 0.01 µg/mL (≈ 0.025 µM) | 3.1 µg/mL (≈ 7.76 µM) | Cc1c(N2CCCC(NC3CC3)C2)c(F)cn2c(=O)c(C(=O)O)cc(C3CC3)c12 (stereo not drawn) | > 32 mg/kg | 8 mg/kg | – | 2.1 mg/kg | 2.8 mg/kg | 1 mg/kg | 2.5 mg/kg | ED50 (Pseudomonas aeruginosa [15]): > 50 mg/kg; ED50 (Mus musculus [17]): 0.4 mg/kg |
| 0.78 µg/mL (≈ 2.01 µM) | 0.2 µg/mL (≈ 0.516 µM) | 0.2 µg/mL (≈ 0.516 µM) | 25 µg/mL (≈ 64.5 µM) | 1.56 µg/mL (≈ 4.03 µM) | 0.78 µg/mL (≈ 2.01 µM) | 0.05 µg/mL (≈ 0.129 µM) | 3.1 µg/mL (≈ 8 µM) | Cc1c(N2C[C@H]3NCCO[C@@H]3C2)c(F)cn2c(=O)c(C(=O)O)cc(C3CC3)c12 | > 32 mg/kg | – | 6 mg/kg | 11.5 mg/kg | > 5 mg/kg | – | – | ED50 (Mus musculus [18]): > 50 mg/kg; ED50 (Mus musculus [19]): > 20 mg/kg |
| 0.2 µg/mL (≈ 0.536 µM) | 0.1 µg/mL (≈ 0.268 µM) | 0.1 µg/mL (≈ 0.268 µM) | 6.2 µg/mL (≈ 16.6 µM) | 0.39 µg/mL (≈ 1.04 µM) | 1.56 µg/mL (≈ 4.18 µM) | 0.05 µg/mL (≈ 0.134 µM) | 3.1 µg/mL (≈ 8.3 µM) | CCN[C@H]1CCN(c2c(F)cn3c(=O)c(C(=O)O)cc(C4CC4)c3c2C)C1 | > 8 mg/kg | – | 1 mg/kg | 7.7 mg/kg | 0.6 mg/kg | 2.9 mg/kg | – | ED50 (Mus musculus [3]): > 50 mg/kg; ED50 (Mus musculus [20]): 3 mg/kg; ED50 (Mus musculus [14]): 7.9 mg/kg |
| 0.2 µg/mL (≈ 0.519 µM) | 0.05 µg/mL (≈ 0.13 µM) | 0.2 µg/mL (≈ 0.519 µM) | 12.5 µg/mL (≈ 32.4 µM) | 0.39 µg/mL (≈ 1.01 µM) | 0.39 µg/mL (≈ 1.01 µM) | 0.02 µg/mL (≈ 0.0519 µM) | 0.39 µg/mL (≈ 1.01 µM) | Cc1c(N2CC[C@H](NC3CC3)C2)c(F)cn2c(=O)c(C(=O)O)cc(C3CC3)c12 | > 32 mg/kg | 16.5 mg/kg | 3.6 mg/kg | 25 mg/kg | 5 mg/kg | > 8 mg/kg | 23.1 mg/kg | ED50 (Mus musculus [13]): > 50 mg/kg |

Second part, the compound before the results:

| SMILES | MIC (Escherichia coli [1]; [21]) | MIC (Streptococcus pyogenes; [22]) | MIC (Enterococcus faecium; [23]) | MIC (Pseudomonas aeruginosa [4]; [24]) | MIC (Pseudomonas aeruginosa [6]; [25]) | MIC (Staphylococcus aureus [7]; [26]) | MIC (Staphylococcus aureus [8]; [27]) | MIC (Burkholderia cepacia; [28]) | ED50 (Pseudomonas aeruginosa [2]) | ED50 (Escherichia coli [5]) | ED50 (Staphylococcus aureus [9]; [29]) | ED50 (Staphylococcus aureus [10]) | ED50 (Escherichia coli [11]) | ED50 (Streptococcus pneumoniae) | ED50 (Mus musculus [16]) | further results |
| --- | --- | --- | --- | --- | --- | --- | --- | --- | --- | --- | --- | --- | --- | --- | --- | --- |
| CCCN[C@H]1CCN(c2c(F)cn3c(=O)c(C(=O)O)cc(C4CC4)c3c2C)C1 | 0.2 µg/mL (≈ 0.516 µM) | 0.2 µg/mL (≈ 0.516 µM) | 0.39 µg/mL (≈ 1.01 µM) | 12.5 µg/mL (≈ 32.3 µM) | 1.56 µg/mL (≈ 4.03 µM) | 1.56 µg/mL (≈ 4.03 µM) | 0.1 µg/mL (≈ 0.258 µM) | 3.1 µg/mL (≈ 8 µM) | > 8 mg/kg | > 10 mg/kg | 4.3 mg/kg | 25.4 mg/kg | 1.1 mg/kg | – | – | ED50 (Mus musculus [3]): > 50 mg/kg |
| Cc1c(N2CCC2)c(F)cn2c(=O)c(C(=O)O)cc(C3CC3)c12 | 3.1 µg/mL (≈ 9.8 µM) | 0.78 µg/mL (≈ 2.47 µM) | 0.78 µg/mL (≈ 2.47 µM) | > 10 µg/mL | – | 3.1 µg/mL (≈ 9.8 µM) | 0.2 µg/mL (≈ 0.632 µM) | 3.1 µg/mL (≈ 9.8 µM) | – | – | – | – | – | – | – | MIC (Pseudomonas aeruginosa [12]): 3.1 µg/mL (≈ 9.8 µM) |
| CN[C@@H]1CN(c2c(F)cn3c(=O)c(C(=O)O)cc(C4CC4)c3c2C)C[C@H]1C (stereo in doubt; 3v) | – | – | – | – | – | – | – | – | 16.1 mg/kg | 9.1 mg/kg | 1.6 mg/kg | 6.3 mg/kg | 2.8 mg/kg | 5 mg/kg | – | MIC (Escherichia coli [1]): 0.2 µg/mL (≈ 0.536 µM); MIC (Streptococcus pyogenes): 0.2 µg/mL (≈ 0.536 µM); MIC (Enterococcus faecium): 0.2 µg/mL (≈ 0.536 µM); MIC (Pseudomonas aeruginosa [4]): 12.5 µg/mL (≈ 33.5 µM); MIC (Pseudomonas aeruginosa [6]): 0.39 µg/mL (≈ 1.04 µM); MIC (Staphylococcus aureus [7]): 1.56 µg/mL (≈ 4.18 µM); MIC (Staphylococcus aureus [8]): 0.02 µg/mL (≈ 0.0536 µM); ED50 (Mus musculus [13]): > 50 mg/kg; MIC (Burkholderia cepacia): 1.56 µg/mL (≈ 4.18 µM); ED50 (Mus musculus [14]): 13 mg/kg |
| Cc1c(N2C[C@@H](N)[C@H](C3CC3)C2)c(F)cn2c(=O)c(C(=O)O)cc(C3CC3)c12 (stereo in doubt) | – | – | – | – | – | – | – | – | > 32 mg/kg | 10 mg/kg | – | 10.9 mg/kg | 3.4 mg/kg | 8 mg/kg | 25 mg/kg | MIC (Escherichia coli [1]): 0.2 µg/mL (≈ 0.519 µM); ED50 (Pseudomonas aeruginosa [15]): > 50 mg/kg; MIC (Streptococcus pyogenes): 0.05 µg/mL (≈ 0.13 µM); MIC (Enterococcus faecium): 0.1 µg/mL (≈ 0.259 µM); MIC (Pseudomonas aeruginosa [4]): 3.1 µg/mL (≈ 8.04 µM); MIC (Pseudomonas aeruginosa [6]): 0.39 µg/mL (≈ 1.01 µM); MIC (Staphylococcus aureus [7]): 0.78 µg/mL (≈ 2.02 µM); ED50 (Mus musculus [17]): 1.5 mg/kg; MIC (Staphylococcus aureus [8]): 0.05 µg/mL (≈ 0.13 µM); MIC (Burkholderia cepacia): 1.56 µg/mL (≈ 4.05 µM) |
| Cc1c(N2C[C@@H]3OCCN[C@@H]3C2)c(F)cn2c(=O)c(C(=O)O)cc(C3CC3)c12 | 0.78 µg/mL (≈ 2.01 µM) | 0.1 µg/mL (≈ 0.258 µM) | 0.1 µg/mL (≈ 0.258 µM) | 100 µg/mL (≈ 258 µM) | 1.56 µg/mL (≈ 4.03 µM) | 0.78 µg/mL (≈ 2.01 µM) | 0.002 µg/mL (≈ 0.00516 µM) | 6.2 µg/mL (≈ 16 µM) | – | – | 2.7 mg/kg | – | > 5 mg/kg | – | – | ED50 (Mus musculus [19]): > 20 mg/kg; ED50 (Staphylococcus aureus [9]): 4.8 mg/kg |

— ChEMBL document CHEMBL1132437, “Synthesis and antimicrobial activity of 4H-4-oxoquinolizine derivatives: consequences of structural modification at the C-8 position” (1999)
